Source: PubChem (several laboratories)
T cell modulator: modulates CD8 T cell binding to vesicles | 2C CD8+ T cell-vesicle binding, flow cytometry; active compounds read low | response (vesicle binding), % at 7 µM | hit rate 0.068% among 330,000 | AID 2052;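 active = response, share of CD8 T cells binding vesicles, and their 90th percentile fluorescence all below set limits, cut at about 80% in these data, passing the limit was not always enough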;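 note: values below 100% mean blocked vesicle binding to the CD8+ T cells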
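Material: 2C TCR transgenic mouse naive CD8+ T cells, MACS-purified. Also added: QL9-charged Drosophila Ld/ICAM-1/B7-1 vesicles. Timing: binding 1.5 h at 37 °C. Measured by: high-throughput flow cytometry with anti-B7-1 and anti-CD8 staining. Read-out: percent CD8+ FL2 mean versus row control. Controls: Unloaded micro-vesicles (low), QL9 vesicles with 0.7% DMSO (high).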
NR2E3 ag-1: human photoreceptor-specific nuclear receptor agonism. inhibition of corepressor binding, % at 3.98 µM. hit rate 0.35% among 360,000. CHO-S Gal4-NCOR/VP16-NR2E3 two-hybrid, luciferase;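 active = inhibition above the mean of all tested compounds plus 3 SD, cut at about 70% in these data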;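 note: higher means lower luciferase signal from less NR2E3 corepressor binding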
Target sequence (Q9Y5X4 whole entry, looked up, the tested form may be a part): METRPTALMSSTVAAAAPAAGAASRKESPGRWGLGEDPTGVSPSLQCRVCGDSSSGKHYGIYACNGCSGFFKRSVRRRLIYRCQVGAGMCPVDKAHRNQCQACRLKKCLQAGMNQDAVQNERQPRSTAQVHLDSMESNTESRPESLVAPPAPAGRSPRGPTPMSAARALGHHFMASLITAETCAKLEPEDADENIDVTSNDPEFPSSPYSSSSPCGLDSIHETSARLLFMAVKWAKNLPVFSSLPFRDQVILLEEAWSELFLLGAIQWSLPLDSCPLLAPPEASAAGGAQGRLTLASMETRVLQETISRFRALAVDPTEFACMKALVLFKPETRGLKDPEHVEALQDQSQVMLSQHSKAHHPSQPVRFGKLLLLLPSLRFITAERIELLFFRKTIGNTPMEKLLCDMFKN
NR2E3 ag-2: agonists of human nuclear receptor NR2E3; GST-NR2E3/biotin-RetCOR TR-FRET, 1536-well; hit rate 0.12% among 320,000; inhibition of corepressor binding, % at 4.78 µM; Q9Y5X4; AID 2300;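 active = percent inhibition above the cutoff of mean plus 3 SD of all tested compounds, set per screening campaign, cut at about 20% in these data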
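Material: NR2E3–RetCOR corepressor complex | Quantity: 1.35 nM GST-tagged NR2E3 final | Schedule: 5 h at 4 °C | Replication: Singlicate compound wells | Reagent: RetCOR corepressor, biotinylated, 7 nM | Controls: Biotin wells as high control, 0.6% DMSO wells as low control | Signal: TR-FRET, Eu(K)-anti-GST donor, streptavidin-D2 acceptor, ex 340, em 617/671 nm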
Myeloid diff 2: compounds promoting myeloid differentiation; hit rate 1% among 360,000; ER-HoxA9 myeloid progenitors, lysozyme-GFP differentiation, flow cytometry; calls only at 10 µM;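 active = normalized GFP-positive differentiation at or above the plate's own cutoff, the solvent-only control mean plus 3 SD; inconclusive = no clear call, values can overlap the other calls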;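 note: cells exposed to compound for four days before flow analysis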
GAA850 FXN act: increases GAA850 frataxin promoter reporter activity; HEK293 lucGAA850 FXN promoter luciferase reporter, 24 h; percent of 10 µM SAHA response; activation, % at 6 µM; hit rate 0.56% among 360,000; AID 540364;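 active = activation above the average of all compounds screened plus 3 SD, cutoff fixed separately per campaign, cut at about 7.5% in these data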
GAA30 FXN cntr: GAA30 FXN promoter activation counter-screen. activation, % at 6 µM. HEK293 lucGAA30 FXN promoter luciferase, 24 h; DMSO = 0%, 5 µM ipriflavone = 100%. AID 588350. shares compounds with GAA850 FXN act. hit rate 66% among 1,900;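 active = mean activation above the mean of solvent-only control wells plus 3 SD, cut at about 22% in these data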;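 note: counterscreen of GAA850 promoter hits where activity marks nonselective or luminescence artifacts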
GAA850 confirm: confirmation of GAA850 frataxin (FXN) promoter activators. shares compounds with GAA850 FXN act. HEK293 lucGAA850 FXN promoter luciferase reporter, 24 h; 100% = activation by SAHA. activation, % at 6 µM. hit rate 86% among 1,900. AID 588351;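 active = mean activation above a set limit taken from the primary screen, cut at about 8% in these data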
Of the large screens only hits and unclear results are named; the others gave an inactive call (follow-up assays come after a bar, where shown). Sampled rows, rich in hits. Any-hit rate of the full collection: about 2%.

O=C(c1ccc(C23CC4CC(CC(C4)C2)C3)o1)N1CCOCC1	GAA850 FXN act 9.7 | GAA30 FXN cntr 34 | GAA850 confirm 22
O=C1[C@H]2[C@@H](c3ccc(F)cc3)N3C(=O)N(c4cccc(Br)c4)C(=O)[C@@]3(Cc3ccc(Cl)cc3)[C@H]2C(=O)N1C1CCCCC1	none
O=C1Nc2ccccc2Nc2ccc([N+](=O)[O-])cc21	GAA850 FXN act 8.3 | GAA30 FXN cntr 115 | GAA850 confirm 35
O=C1C(c2ccc(F)cc2)N(Cc2ccc3c(c2)OCO3)C(=O)CN1C1CCCC1 (stereo not given)	none
COc1ccc(Nc2nc(N)nc(CSC(=S)N3CCOCC3)n2)cc1	GAA850 FXN act 7.6 | GAA30 FXN cntr 83.4 | GAA850 confirm 32.5
CCOc1cc(C(=S)N2CCCC2)ccc1OCC(=O)Nc1c(C)cc(C)cc1C	none
Cc1ccc(C(=O)O/N=C(\N)c2ccccn2)cc1	none
CCN(C(=O)COC(=O)c1c(C)nn(-c2ccccc2)c1C)C1CCS(=O)(=O)C1 (stereo not given)	none
Cc1cc(F)cc(-c2cc(C(=O)NCc3ccco3)[nH]n2)c1	none (no result: T cell modulator, NR2E3 ag-2)
Cc1cnc2c(N)cc(C)c(C)c2c1	none (no result: T cell modulator, NR2E3 ag-2)
COc1ccc2nc(N3CCN(C(=O)C4COc5ccccc5O4)CC3)sc2c1 (stereo not given)	GAA850 FXN act 9.0 | GAA30 FXN cntr 103.6 | GAA850 confirm 32.5
O=C(NCCCCCCNC(=O)OCc1ccccc1)OCc1ccccc1	none (no result: T cell modulator, NR2E3 ag-2)
CCc1ccc([C@@H]2C[C@H]3[C@@H](CN2S(=O)(=O)c2ccc(C)cc2)C(=O)C[C@@H](c2ccccc2)N3S(=O)(=O)c2ccc(C)cc2)cc1	none (no result: T cell modulator, NR2E3 ag-2)
C=CCn1c(SCC(=O)Nc2ccccc2OC)nc2c([nH]c3ccccc32)c1=O	GAA850 FXN act 12.7 | GAA30 FXN cntr inactive | GAA850 confirm 12.1
COc1ccc(/C=C(/C(=O)c2cccs2)N2C=CC=CC2=C(C#N)C#N)cc1	GAA850 FXN act 13.6 (no result: T cell modulator, NR2E3 ag-2) | GAA30 FXN cntr inactive | GAA850 confirm 21.6
CC[C@@]12C(=O)N(c3ccccc3)C(=O)N1[C@H](c1ccc(OC)cc1)[C@@H]1C(=O)N(C(C)(C)C)C(=O)[C@@H]12	GAA850 FXN act 11 | GAA30 FXN cntr 35 | GAA850 confirm 14
O=C1C=CC(=O)c2c(O)c(N3CCN(CCOCCO)CC3)c(Br)c(O)c21	Myeloid diff 2 inconclusive, GAA850 FXN act 14 (no result: T cell modulator, NR2E3 ag-2) | GAA30 FXN cntr inactive | GAA850 confirm inactive
CCOC(=O)c1c(CSC(=N)N)n(-c2ccc(C)cc2)c2cc(Br)c(OC(C)=O)cc12	GAA850 FXN act 12 | GAA30 FXN cntr inactive | GAA850 confirm 38
CC(C)Cc1nnc(NC(=O)c2cc3c(s2)CCC3)s1	GAA850 FXN act 8.2 | GAA30 FXN cntr 94.6 | GAA850 confirm 28.8
C=C1C(=O)O[C@H]2[C@H]1[C@H](OC(=O)/C(C)=C\C)C[C@]1(CO1)[C@@H]1[C@H](OC(C)=O)C=C(C)[C@]21O	Myeloid diff 2 inconclusive, GAA850 FXN act 12 (no result: T cell modulator, NR2E3 ag-2) | GAA30 FXN cntr inactive | GAA850 confirm 17
c1ccc(CSc2nc3ccccc3[nH]2)cc1	GAA850 FXN act 7.9 | GAA30 FXN cntr 91.2 | GAA850 confirm 29.2
